The source made the active and inactive calls. The calls are words filed in the database; no cut-off is given here.
What was measured:
[1] = biological target: T1, Prostaglandin E synthase (Homo sapiens) (UniProt O14684); test: Inhibition of human recombinant mPGES1 using PGH2 as substrate at 10 uM incubated for 5 mins prior to substrate addition measured after 5 mins by HPLC analysis in presence of triton-X-100
T1 sequence (whole entry): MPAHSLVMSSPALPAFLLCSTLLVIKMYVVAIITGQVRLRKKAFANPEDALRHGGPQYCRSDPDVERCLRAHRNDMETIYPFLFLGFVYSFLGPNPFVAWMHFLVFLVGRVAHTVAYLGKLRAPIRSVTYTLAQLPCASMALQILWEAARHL
In short: (§1)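 mPGES-1 inhibition measured at 10 µM test compound, run with and without 0.1% Triton X-100, following a previously published protocol. Reported as % inhibition.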

[2] = biological target: T1, Prostaglandin E synthase (Homo sapiens); test: Inhibition of human recombinant mPGES1 using PGH2 as substrate at 10 uM incubated for 5 mins prior to substrate addition measured after 5 mins by HPLC analysis; in short: as §1
[3] = biological target: T2, Prostaglandin G/H synthase 1 (Ovis aries) (UniProt P05979); test: Inhibition of ovine COX1 using PGH2 as substrate at 1 mM incubated for 10 mins prior to substrate addition measured for 2 mins by enzyme immunoassay; conditions: in the assay text read “arachidonic acid” for “PGH2”
T2 sequence (whole entry): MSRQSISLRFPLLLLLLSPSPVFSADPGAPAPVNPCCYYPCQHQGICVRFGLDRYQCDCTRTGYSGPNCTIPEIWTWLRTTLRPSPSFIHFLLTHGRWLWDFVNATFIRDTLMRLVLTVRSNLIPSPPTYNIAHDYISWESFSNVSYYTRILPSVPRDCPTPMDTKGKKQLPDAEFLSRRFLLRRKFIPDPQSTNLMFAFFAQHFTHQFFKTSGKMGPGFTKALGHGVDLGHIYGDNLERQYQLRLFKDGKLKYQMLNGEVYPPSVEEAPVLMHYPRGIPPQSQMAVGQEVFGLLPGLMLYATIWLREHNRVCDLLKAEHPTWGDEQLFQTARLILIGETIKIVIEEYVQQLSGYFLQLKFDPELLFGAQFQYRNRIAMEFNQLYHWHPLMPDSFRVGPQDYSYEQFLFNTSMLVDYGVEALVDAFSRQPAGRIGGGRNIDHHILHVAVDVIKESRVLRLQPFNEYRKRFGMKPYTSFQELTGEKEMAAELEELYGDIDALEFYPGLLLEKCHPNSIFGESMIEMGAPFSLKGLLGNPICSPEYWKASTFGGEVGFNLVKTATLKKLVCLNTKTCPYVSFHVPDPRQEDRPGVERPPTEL
In short: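 COX-1 (purified ovine) or COX-2 (purified human recombinant) preincubated with test compound 10 min at 37 °C, then tested at 1 mM. Prostanoid product quantified by enzyme immunoassay with a broadly specific antibody that binds all major prostaglandins (COX inhibitor screening kit).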

[4] = biological target: T1, Prostaglandin E synthase (Homo sapiens); test: Ratio of MK886 IC50 to compound IC50 for mPGES1 (unknown origin)
Prostaglandin E synthase = biological target: T3, Prostaglandin E synthase (Homo sapiens, UniProt O14684); test: Inhibition of mPGES1 (unknown origin) using PGH2 as substrate incubated for 30 mins prior to substrate addition by PGH2-coupled spectrophotometric analysis
T3 sequence (O14684 whole entry): T1 sequence (whole entry)
In short: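 Two-enzyme coupled assay. 110 nM mPGES-1 and 220 nM 15-PGDH in 200 µL buffer (50 mM Tris-HCl pH 7.5, 50 µM PMA, 2 mM reduced glutathione, 1 mM NAD+, 0.1 mM DTT), compound added in 1 µL DMSO, preincubated 30 min. Started with cold PGH2 (14 µM final). NADH read by fluorescence, excitation 340 nm, emission 468 nm. IC50 from varying concentrations.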

[5] = Selectivity index, ratio of IC50 for ovine COX1 to IC50 for mPGES1 (unknown origin)
[6] = biological target: T4, Prostaglandin G/H synthase 2 (Homo sapiens) (UniProt P35354); test: Inhibition of human recombinant COX2 using arachidonic acid as substrate at 1 mM incubated for 10 mins prior to substrate addition measured for 2 mins by enzyme immunoassay
T4 sequence (whole entry): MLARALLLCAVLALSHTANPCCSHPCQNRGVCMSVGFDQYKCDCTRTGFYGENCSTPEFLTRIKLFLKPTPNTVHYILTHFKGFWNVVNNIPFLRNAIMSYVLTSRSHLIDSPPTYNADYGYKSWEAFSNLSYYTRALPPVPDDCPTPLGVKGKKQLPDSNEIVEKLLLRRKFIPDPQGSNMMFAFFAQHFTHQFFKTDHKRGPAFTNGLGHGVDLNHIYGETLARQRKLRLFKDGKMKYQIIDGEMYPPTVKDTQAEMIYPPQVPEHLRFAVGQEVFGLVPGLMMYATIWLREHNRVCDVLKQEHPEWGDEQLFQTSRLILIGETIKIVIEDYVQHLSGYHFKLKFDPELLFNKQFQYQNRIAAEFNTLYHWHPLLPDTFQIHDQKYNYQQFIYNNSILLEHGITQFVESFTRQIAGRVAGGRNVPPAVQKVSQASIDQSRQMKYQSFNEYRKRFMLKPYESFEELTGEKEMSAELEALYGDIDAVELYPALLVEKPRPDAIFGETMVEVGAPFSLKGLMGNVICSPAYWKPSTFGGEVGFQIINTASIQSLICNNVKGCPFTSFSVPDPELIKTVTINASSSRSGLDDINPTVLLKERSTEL

[7] = Inhibition of rat mPGES1 expressed in CHOK21 cells using [3H]PGH2 as substrate by radio-HPLC analysis; format: cell-based

| SMILES | IC50 (Prostaglandin E synthase) [µM] | also measured |
| --- | --- | --- |
| O=C(O)c1nnn(CCN(c2ccccc2)S(=O)(=O)c2ccccc2)c1C(=O)O | 1.1 | inhibition [1]: 18.1%; inhibition [2]: 69.1%; inhibition [3]: 50%; Ratio IC50 [4]: 3.5; Ratio IC50 [5]: 1000; inhibition [6]: inactive |
| O=C(O)c1nnn(CCNS(=O)(=O)c2ccccc2)c1C(=O)O | 4.1 | – |
| Cc1ccc(S(=O)(=O)NCn2nnc(C(=O)O)c2C(=O)O)cc1 | 6.9 | – |
| Cc1ccc(S(=O)(=O)NCCn2nnc(C(=O)O)c2C(=O)O)cc1 | 4.2 | – |
| NC(=O)c1nnn(CCNS(=O)(=O)c2ccccc2)c1C(N)=O | 23.3 | – |
| O=C(O)c1nnn(CCNS(=O)(=O)c2ccccc2C(F)(F)F)c1C(=O)O | 3.3 | – |
| CN(CCn1nnc(C(=O)O)c1C(=O)O)S(=O)(=O)c1ccccc1 | 4 | – |
| O=C(O)c1nnn(CCNS(=O)(=O)c2cccc(C(F)(F)F)c2)c1C(=O)O | 4.4 | – |
| CC(C)c1ccc2c(c1)c(SC(C)(C)C)c(CC(C)(C)C(=O)O)n2Cc1ccc(Cl)cc1 | – | IC50 [7]: 3.2 µM |
| CCCN(CCn1nnc(C(=O)O)c1C(=O)O)S(=O)(=O)c1ccc(C)cc1 | 3.8 | – |
| CS(=O)(=O)NCCn1nnc(C(=O)O)c1C(=O)O | 10.3 | – |
| CCS(=O)(=O)NCCn1nnc(C(=O)O)c1C(=O)O | 9.7 | – |
| COC(=O)c1nnn(CCNS(=O)(=O)c2ccccc2)c1C(=O)OC | 12.9 | – |
| Cc1ccc(S(=O)(=O)NCCCn2nnc(C(=O)O)c2C(=O)O)cc1 | 6.3 | – |

Reference: ChEMBL document CHEMBL2311362, “Fragment-based discovery of novel and selective mPGES-1 inhibitors Part 1: identification of sulfonamido-1,2,3-triazole-4,5-dicarboxylic acid” (Bioorg Med Chem Lett, 2013)
